Laboratory results from ChEMBL document CHEMBL1800057, “Discovery of dual inducible/neuronal nitric oxide synthase (iNOS/nNOS) inhibitor development candidate 4-((2-cyclobutyl-1H-imidazo[4,5-b]pyrazin-1-yl)methyl)-7,8-difluoroquinolin-2(1H)-one (KD7332) part 2: identification of a novel, potent, and selective series of benzimidazole-quinolinone …” (J Med Chem, 2010).
Activity calls are given as the source filed them.

Tests used:
Nitric oxide synthase 1 [1] = molecular target: T1, Nitric oxide synthase 1 (Homo sapiens, UniProt P29475); assay: Inhibition of human nNOS expressed in HEK293 cells assessed as inhibition ionomycin induced nitric oxide production at 100 uM incubated for 24 hrs measured after 18 hrs of ionomycin challenge using 2,3-diaminonaphthalene by fluorescence assay; format: cell-based
T1 sequence (P29475 whole entry): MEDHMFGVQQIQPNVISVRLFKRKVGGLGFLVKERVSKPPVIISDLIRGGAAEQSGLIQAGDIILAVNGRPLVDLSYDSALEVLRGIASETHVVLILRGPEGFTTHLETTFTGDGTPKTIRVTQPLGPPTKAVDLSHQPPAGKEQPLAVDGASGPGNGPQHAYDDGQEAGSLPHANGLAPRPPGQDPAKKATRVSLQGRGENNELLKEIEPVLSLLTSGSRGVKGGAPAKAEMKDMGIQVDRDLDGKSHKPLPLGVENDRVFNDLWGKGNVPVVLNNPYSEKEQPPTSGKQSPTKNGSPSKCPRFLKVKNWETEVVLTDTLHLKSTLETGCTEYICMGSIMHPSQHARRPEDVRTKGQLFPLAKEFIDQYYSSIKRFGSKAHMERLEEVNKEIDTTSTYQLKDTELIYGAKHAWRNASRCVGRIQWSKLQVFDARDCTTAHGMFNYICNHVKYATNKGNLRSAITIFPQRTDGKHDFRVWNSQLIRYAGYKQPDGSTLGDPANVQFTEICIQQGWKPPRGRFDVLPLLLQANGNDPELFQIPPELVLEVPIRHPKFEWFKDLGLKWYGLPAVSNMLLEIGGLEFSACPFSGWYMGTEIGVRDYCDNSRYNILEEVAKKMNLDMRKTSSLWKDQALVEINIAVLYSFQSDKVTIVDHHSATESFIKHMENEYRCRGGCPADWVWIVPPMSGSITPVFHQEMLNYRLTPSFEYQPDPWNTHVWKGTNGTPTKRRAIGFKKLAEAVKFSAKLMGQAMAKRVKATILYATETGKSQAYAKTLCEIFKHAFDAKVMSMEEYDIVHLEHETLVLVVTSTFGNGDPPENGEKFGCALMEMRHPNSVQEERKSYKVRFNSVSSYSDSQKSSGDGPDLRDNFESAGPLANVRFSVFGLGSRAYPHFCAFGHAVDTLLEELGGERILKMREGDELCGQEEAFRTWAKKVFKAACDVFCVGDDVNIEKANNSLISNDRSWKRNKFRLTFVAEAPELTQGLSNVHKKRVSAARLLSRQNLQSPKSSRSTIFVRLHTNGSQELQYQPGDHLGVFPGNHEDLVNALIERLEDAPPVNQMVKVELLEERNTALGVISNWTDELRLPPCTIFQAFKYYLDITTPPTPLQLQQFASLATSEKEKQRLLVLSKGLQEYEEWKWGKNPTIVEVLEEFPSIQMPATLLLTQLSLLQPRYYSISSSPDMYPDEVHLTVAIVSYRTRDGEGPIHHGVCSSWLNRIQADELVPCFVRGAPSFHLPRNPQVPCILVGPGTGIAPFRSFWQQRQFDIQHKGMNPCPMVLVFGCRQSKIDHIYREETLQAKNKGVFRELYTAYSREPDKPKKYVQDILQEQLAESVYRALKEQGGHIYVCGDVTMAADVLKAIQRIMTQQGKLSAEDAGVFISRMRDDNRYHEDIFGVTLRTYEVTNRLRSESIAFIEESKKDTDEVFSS

[2] = molecular target: T2, Nitric oxide synthase, inducible (Homo sapiens, UniProt P35228); assay: Inhibition of human iNOS expressed in HEK293 cells assessed as inhibition of nitric oxide production after 18 hrs using 2,3-diaminonaphthalene by fluorescence assay; format: cell-based
T2 sequence (P35228 whole entry): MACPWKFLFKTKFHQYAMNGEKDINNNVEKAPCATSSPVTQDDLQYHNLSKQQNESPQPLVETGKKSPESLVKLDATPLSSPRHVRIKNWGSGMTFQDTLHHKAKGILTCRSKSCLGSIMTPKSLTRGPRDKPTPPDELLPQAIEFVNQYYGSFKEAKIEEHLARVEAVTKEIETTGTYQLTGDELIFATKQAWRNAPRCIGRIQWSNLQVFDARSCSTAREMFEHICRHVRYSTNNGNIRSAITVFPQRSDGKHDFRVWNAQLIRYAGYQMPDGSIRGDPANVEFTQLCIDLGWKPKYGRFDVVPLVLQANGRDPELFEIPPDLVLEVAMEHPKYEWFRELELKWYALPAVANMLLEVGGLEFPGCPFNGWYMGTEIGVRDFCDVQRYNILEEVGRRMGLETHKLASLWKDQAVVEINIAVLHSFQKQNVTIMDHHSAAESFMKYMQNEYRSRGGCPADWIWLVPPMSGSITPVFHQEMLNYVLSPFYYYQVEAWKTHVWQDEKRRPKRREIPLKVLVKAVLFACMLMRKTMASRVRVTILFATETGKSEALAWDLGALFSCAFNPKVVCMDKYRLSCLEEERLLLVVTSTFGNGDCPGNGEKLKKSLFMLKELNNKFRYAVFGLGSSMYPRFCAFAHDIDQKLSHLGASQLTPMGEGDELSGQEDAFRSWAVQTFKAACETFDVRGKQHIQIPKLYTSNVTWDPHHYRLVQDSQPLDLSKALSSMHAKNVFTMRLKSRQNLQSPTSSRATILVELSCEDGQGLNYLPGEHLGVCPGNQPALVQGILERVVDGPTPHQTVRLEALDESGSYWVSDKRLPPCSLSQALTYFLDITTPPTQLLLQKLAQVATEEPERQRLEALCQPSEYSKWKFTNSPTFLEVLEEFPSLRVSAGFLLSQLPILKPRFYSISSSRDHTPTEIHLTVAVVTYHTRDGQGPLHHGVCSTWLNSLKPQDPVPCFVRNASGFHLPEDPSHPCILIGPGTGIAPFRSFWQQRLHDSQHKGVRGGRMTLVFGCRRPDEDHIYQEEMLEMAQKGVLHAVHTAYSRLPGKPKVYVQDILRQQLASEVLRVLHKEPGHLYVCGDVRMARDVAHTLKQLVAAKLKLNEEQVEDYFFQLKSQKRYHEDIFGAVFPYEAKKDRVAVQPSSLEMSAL
Summary of the method: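 HEK293 cells grown to ~70% confluence in DMEM/10% FBS with pen/strep, transiently transfected with 10 μg human or murine iNOS plasmid plus Fugene 6 for 4 h at 37 °C, 10% CO2. Cells replated at 5e5 cells/mL and dosed with compound at once; 1400W (100 μM final) as positive control. After 18 h, DAN (10 μg/mL final) in HCl (0.1 N final) added for 20 min at room temperature. Fluorescence read after NaOH (0.12 N final).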

Nitric oxide synthase 1 [3] = molecular target: T1, Nitric oxide synthase 1; assay: Inhibition of human nNOS expressed in HEK293 cells assessed as inhibition ionomycin induced nitric oxide production incubated for 24 hrs measured after 18 hrs of ionomycin challenge using 2,3-diaminonaphthalene by fluorescence assay; format: cell-based
Summary of the method: (§1)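 HEK293 cells transfected for 4 h at 37 °C with human nNOS (10 μg) or human eNOS (15 μg) plasmid (Fugene 6, 3:1). Cells replated at 5e5 cells/mL and dosed with compound at once; SEITU (100 μM final) as positive control. After 24 h, cells activated with A23187 (83 nM final) for eNOS or ionomycin (30 μM final) for nNOS. NO read 18 h later as nitrite-DAN fluorescence.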

Nitric oxide synthase 3 = molecular target: T3, Nitric oxide synthase 3 (Homo sapiens, UniProt P29474); assay: Inhibition of human eNOS expressed in HEK293 cells assessed as inhibition A23187 induced nitric oxide production incubated for 24 hrs measured after 18 hrs of […] challenge using 2,3-diaminonaphthalene by fluorescence assay; format: cell-based; summary of the method: as §1
T3 sequence (P29474 whole entry): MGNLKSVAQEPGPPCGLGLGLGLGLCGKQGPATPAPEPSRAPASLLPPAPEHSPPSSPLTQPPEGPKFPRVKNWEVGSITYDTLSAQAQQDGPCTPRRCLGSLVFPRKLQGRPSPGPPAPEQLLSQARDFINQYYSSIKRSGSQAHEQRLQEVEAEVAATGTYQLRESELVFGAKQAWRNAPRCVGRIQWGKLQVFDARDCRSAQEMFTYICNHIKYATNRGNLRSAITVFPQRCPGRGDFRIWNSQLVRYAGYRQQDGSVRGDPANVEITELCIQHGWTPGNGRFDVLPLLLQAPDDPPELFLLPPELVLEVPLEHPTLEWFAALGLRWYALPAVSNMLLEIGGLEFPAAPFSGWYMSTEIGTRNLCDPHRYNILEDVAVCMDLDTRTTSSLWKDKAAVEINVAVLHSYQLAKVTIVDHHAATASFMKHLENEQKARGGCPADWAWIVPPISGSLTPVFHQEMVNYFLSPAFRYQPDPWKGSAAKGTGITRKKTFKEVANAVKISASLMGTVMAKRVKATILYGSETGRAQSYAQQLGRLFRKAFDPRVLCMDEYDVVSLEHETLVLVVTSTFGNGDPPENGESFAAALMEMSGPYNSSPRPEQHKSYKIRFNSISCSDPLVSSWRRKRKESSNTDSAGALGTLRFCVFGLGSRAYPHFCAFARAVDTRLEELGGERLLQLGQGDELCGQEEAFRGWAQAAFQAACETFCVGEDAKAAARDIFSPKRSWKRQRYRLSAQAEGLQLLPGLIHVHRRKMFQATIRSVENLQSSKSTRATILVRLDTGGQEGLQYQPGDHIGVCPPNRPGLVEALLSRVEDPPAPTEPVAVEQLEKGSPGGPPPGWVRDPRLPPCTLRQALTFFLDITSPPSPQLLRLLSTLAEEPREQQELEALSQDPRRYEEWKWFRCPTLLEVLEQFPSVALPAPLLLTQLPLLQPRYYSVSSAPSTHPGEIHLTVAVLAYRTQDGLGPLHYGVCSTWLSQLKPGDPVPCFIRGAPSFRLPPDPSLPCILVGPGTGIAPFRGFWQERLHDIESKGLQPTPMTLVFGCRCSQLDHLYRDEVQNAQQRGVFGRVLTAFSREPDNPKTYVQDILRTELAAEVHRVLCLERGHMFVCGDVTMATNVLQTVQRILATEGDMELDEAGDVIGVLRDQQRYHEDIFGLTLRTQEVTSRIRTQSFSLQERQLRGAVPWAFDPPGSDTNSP

Liver = assay: Half life in mouse liver microsomes assessed as formation of oxidation product and glucuronide conjugate; format: ADME, Microsome
Summary of the method: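 Mouse liver microsomes run under combined phase I oxidation and phase II glucuronide conjugation; half-life reported in minutes.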

Homo sapiens [4] = organism: Homo sapiens; assay: Ratio of IC50 for human eNOS to EC50 for human iNOS
Homo sapiens [5] = organism: Homo sapiens; assay: Ratio of IC50 for human nNOS to EC50 for human iNOS
[6] = molecular target: T4, Nitric oxide synthase 3 (Homo sapiens) (UniProt P29474); assay: Inhibition of human eNOS expressed in HEK293 cells assessed as inhibition A23187 induced nitric oxide production at 100 uM incubated for 24 hrs measured after 18 hrs of […] challenge using 2,3-diaminonaphthalene by fluorescence assay; format: cell-based
T4 sequence (whole entry): T3 sequence (P29474 whole entry)

Mus musculus [7] = assay: Antiallodynic activity against von Frey hair mechanically stimulated neuropathic pain in mouse Chung model of neuropathic pain assessed as attenuation of tactile allodynia at 300 mg/kg, po; format: functional, organism-based; design: dose 300 mg/kg
Mus musculus [8] = assay: Neurotoxicity in C57Bl/6j mouse assessed as inability to maintain equilibrium on rotarod up to 1000 mg/kg, po determined 1 to 3 hrs postdose by rotarod test; format: toxicity, organism-based; design: dose 1000 mg/kg, route oral; conditions: in vivo
Summary of the method: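 Male C57Bl/6j mice were acclimated to the rotarod at 4 rpm, then given two training sessions on an accelerating rod (4-40 rpm over 300 s). Only mice with latencies >60 s were kept. After oral dosing, latency to fall from the accelerating rod was recorded at 1, 2 and 3 h.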

Mus musculus [9] = assay: Antinociceptive activity against formalin-induced pain in mouse assessed as attenuation of nocifensive phase 2 behaviors during phase 2 (25 to 45 mins post formalin injection) administered via oral gavage 30 mins before to formalin challenge; format: functional
Summary of the method: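 Mice were given compound by oral gavage in PEG/Tween 80/PVP + CMC vehicle 30 min before 20 μL of 5% formalin was injected into the left hind paw. Paw flinching, licking and biting were timed in 5 min bins by a single observer. Read-out was time in nociceptive behaviour at 25-45 min. Mean ± SE, n = 5-6, one-way ANOVA with post hoc tests.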

Mus musculus [10] = assay: Antiallodynic activity against von Frey hair mechanically stimulated neuropathic pain in mouse Chung model of neuropathic pain assessed as attenuation of tactile allodynia at 30 mg/kg, po; format: functional, organism-based; design: dose 30 mg/kg
Summary of the method: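 Spinal nerve ligation (Chung) surgery done under isoflurane anaesthesia (5% induction, 2-3% maintenance). Only mice with baseline 50% withdrawal threshold ~0.2-0.3 g at days 5-10 after surgery were included. Von Frey filaments applied for 10 s each; 50% threshold calculated by Dixon up-down method. Compound given po at 30 mg/kg, and also 30 mg/kg BID for four days.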

Mus musculus [11] = assay: Antiallodynic activity against von Frey hair mechanically stimulated neuropathic pain in mouse Chung model of neuropathic pain assessed as attenuation of tactile allodynia at 30 mg/kg, po bid for 4 days; format: functional, organism-based; design: dose 30 mg/kg
Summary of the method: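 Spinal nerve ligation in mice under isoflurane (5% induction, 2-3% maintenance). Von Frey filaments pressed on the paw for up to 10 s. 50% withdrawal threshold derived by Dixon's up-down method. Only mice with baseline thresholds of ~0.2-0.3 g between 5 and 10 days post-surgery were included. Dosing was oral.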

Rhesus monkey = assay: Inhibition of capsaicin-induced thermal hyperalgesia in rhesus monkey model; format: functional, organism-based; conditions: Macaca mulatta
[12] = Plasma clearance in mouse at 1 mg/kg, iv and 10 mg/kg, po; format: ADME, organism-based
[13] = Volume of distribution at steady state in mouse at 1 mg/kg, iv and 10 mg/kg, po; format: ADME, organism-based; conditions: in vivo, read-out: Vdss
[14] = Cmax in mouse at 1 mg/kg, iv and 10 mg/kg, po; format: ADME, organism-based; conditions: in vivo
[15] = Half life in mouse at 1 mg/kg, iv and 10 mg/kg, po; format: ADME, organism-based; conditions: in vivo
[16] = Oral bioavailability in mouse at 10 mg/kg; format: ADME, organism-based; conditions: in vivo
Homo sapiens [17] = organism: Homo sapiens; assay: Selectivity for human iNOS over human eNOS
Summary of the method: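 Ratio of EC₅₀ values from transiently transfected HEK293 cells. iNOS: plasmid, 18 h with compound, 1400W control, n = 8/point. eNOS: 15 μg human eNOS plasmid, 24 h with compound at 37 °C, then A23187 (83 nM final) for 18 h, SEITU (100 μM final) control, n = 3/point. NO read by DAN fluorescence; each EC₅₀ from three runs of 10-point curves.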

[18] = molecular target: T2, Nitric oxide synthase, inducible; assay: Inhibition of human iNOS
Summary of the method: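 HEK293 cells grown to about 70% confluence in DMEM with 10% FBS and pen/strep, then transiently transfected with human iNOS plasmid using Fugene 6 for 4 h at 37 °C, 10% CO₂. Cells replated at 5e5 cells/mL and treated at once with compound; 1400W (100 μM final) as positive control. After 18 h, NO read as DAN-nitrite fluorescence. EC₅₀ from three runs, 10-point curves, n = 8/point.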

[19] = Plasma clearance in mouse; format: ADME, organism-based
[20] = Half life in mouse; format: ADME, organism-based; conditions: in vivo

Q: With `CC(C)(C)c1nc2ccccc2n1Cc1cc(=O)[nH]c2c(F)c(F)ccc12` as the compound, how does the inhibition (Nitric oxide synthase 1 [1]) read?
A: The inhibition was under 50%.

Q: What about the EC50 [2] of the same compound?
A: Its EC50 is 48 µM.

Q: And the EC50 (Nitric oxide synthase 1 [3])?
A: The EC50 was over 100 µM.

Q: What about the EC50 (Nitric oxide synthase 3) of the same compound?
A: The EC50 was over 100 µM.

Q: What about the t1/2 (Liver) of the same compound?
A: The t1/2 was over 120 min.

Q: And the Ratio EC50 (Homo sapiens [4])?
A: Its Ratio EC50 is over 2.

Q: What about the Ratio EC50 (Homo sapiens [5]) of the same compound?
A: Its Ratio EC50 is over 2.

Q: What about the inhibition [6] of the same compound?
A: Its inhibition is under 50%.

Q: Which Activity (Mus musculus [7]) does the source give for `NCC1(CC(=O)O)CCCCC1` [GABAPENTIN] here?
A: Its Activity is “Active”.

Q: And the Activity (Mus musculus [8])?
A: Its Activity is “Dose-dependent effect”.

Q: What about the ED50 (Mus musculus [9]) of the same compound?
A: The ED50 was 110 mg/kg.

Q: Which results are given for `O=c1cc(Cn2c(C3CCC3)nc3nccnc32)c2ccc(F)c(F)c2[nH]1`?
A: Activity (Mus musculus [10]): Active; Activity (Mus musculus [11]): Active; inhibition (Rhesus monkey): Active; Ratio EC50 (Homo sapiens [4]): 180; Ratio EC50 (Homo sapiens [5]): 3.3

Q: With `Cc1ncsc1C(=O)N(Cc1cc(=O)[nH]c2c(F)cccc12)c1cccc(Cl)c1` as the compound, how does the clearance [12] read?
A: Its clearance is over 100 mL/min/kg.

Q: And the Vd [13]?
A: The Vd was 1.6 L/kg.

Q: And the Cmax [14]?
A: Its Cmax is 1400 ng/mL.

Q: What about the half-life [15] of the same compound?
A: The half-life was 12 min.

Q: What about the bioavailability [16] of the same compound?
A: Its bioavailability is 7%.

Q: What about the Selectivity ratio (Homo sapiens [17]) of the same compound?
A: The Selectivity ratio was over 2000.

Q: And the IC50 [18]?
A: Its IC50 is 0.011 µM.

Q: What about the clearance [19] of the same compound?
A: The clearance was over 100 mL/min/kg.

Q: What about the half-life [20] of the same compound?
A: Its half-life is 12 min.

Q: For `CN1CC[C@]23c4c5ccc(O)c4O[C@H]2[C@@H](O)C=C[C@H]3[C@H]1C5`, which Activity (Mus musculus [11]) is on record?
A: The Activity was “Active”.
